From ChEMBL document CHEMBL4428070, “Design, synthesis, and evaluation of 4,6-diaminonicotinamide derivatives as novel and potent immunomodulators targeting JAK3” (Bioorg Med Chem, 2016)
Each block holds one compound with its values, some of them ahead of it.

Experiments:
[1] = target: Tyrosine-protein kinase JAK1 (Homo sapiens, UniProt P23458); experiment: Inhibition of human JAK1 assessed as reduction in phosphorylation of Biotin-Lyn-Substrate-2 after 1 hr in presence of ATP by ELISA
[2] = target: Voltage-gated inwardly rectifying potassium channel KCNH2 (Homo sapiens, UniProt Q12809); experiment: Inhibition of human ERG expressed in CHO-K1 cells after 10 mins by Rb efflux assay; assay type: cell-based
Sequence of Voltage-gated inwardly rectifying potassium channel KCNH2 (Q12809 whole entry): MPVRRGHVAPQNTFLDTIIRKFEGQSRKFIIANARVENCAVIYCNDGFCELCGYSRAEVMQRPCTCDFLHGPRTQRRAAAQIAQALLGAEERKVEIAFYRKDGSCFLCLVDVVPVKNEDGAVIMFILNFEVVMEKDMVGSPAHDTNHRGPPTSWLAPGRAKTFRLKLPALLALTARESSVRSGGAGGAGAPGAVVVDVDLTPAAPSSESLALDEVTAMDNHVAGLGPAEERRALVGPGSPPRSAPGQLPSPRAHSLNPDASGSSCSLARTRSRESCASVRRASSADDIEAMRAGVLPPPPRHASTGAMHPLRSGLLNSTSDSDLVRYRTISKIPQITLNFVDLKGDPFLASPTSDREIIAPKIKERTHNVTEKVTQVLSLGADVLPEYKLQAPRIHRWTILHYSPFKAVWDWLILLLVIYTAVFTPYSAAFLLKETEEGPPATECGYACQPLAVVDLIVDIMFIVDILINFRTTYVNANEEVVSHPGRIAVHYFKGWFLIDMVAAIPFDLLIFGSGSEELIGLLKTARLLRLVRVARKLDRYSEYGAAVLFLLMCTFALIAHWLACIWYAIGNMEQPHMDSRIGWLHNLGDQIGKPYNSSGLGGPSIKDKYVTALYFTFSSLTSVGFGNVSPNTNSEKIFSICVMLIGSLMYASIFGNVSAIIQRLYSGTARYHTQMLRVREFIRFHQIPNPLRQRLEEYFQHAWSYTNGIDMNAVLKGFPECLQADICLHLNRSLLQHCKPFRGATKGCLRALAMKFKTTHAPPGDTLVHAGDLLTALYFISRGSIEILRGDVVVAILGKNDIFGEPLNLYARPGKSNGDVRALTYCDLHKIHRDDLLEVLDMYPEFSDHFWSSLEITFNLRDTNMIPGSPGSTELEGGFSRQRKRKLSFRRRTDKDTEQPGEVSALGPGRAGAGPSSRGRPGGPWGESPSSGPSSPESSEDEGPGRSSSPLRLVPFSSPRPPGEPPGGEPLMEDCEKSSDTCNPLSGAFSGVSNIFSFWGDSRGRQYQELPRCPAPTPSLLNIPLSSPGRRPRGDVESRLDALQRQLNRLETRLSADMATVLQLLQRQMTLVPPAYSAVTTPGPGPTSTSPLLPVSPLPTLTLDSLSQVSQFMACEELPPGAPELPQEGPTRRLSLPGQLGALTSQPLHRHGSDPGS

[3] = Half life in rat at 1 mg/kg, iv; assay type: ADME, organism-based; settings: in vivo
[4] = AUC (0 to 24 hrs) in rat at 1 mg/kg, po; assay type: ADME, organism-based; parameters: dose 1 mg/kg, time < 24 hr, route oral; settings: in vivo
Rattus norvegicus [5] = experiment: Immunomodulatory activity in ACI-to-Lewis rat heterotopic cardiac transplant model assessed as cardiac allograft survival at 10 mg/kg, po coadministered with tacrolimus at 0.02 mg/kg, im dosed from day of transplantation once daily for 14 consecutive days; assay type: functional
Summary of the method: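 ACI rat hearts transplanted heterotopically into Lewis recipients. Oral drug given once daily for 14 consecutive days starting on the day of operation. In the combination arm, tacrolimus was given intramuscularly once daily. Cardiac allograft survival was checked by daily palpation for 28 days and expressed as median survival time (MST).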

[6] = target: Casein kinase I isoform delta (Homo sapiens) (UniProt P48730); experiment: Inhibition of CK1delta (unknown origin) at 1 uM
[7] = target: Receptor tyrosine-protein kinase erbB-2 (Homo sapiens) (UniProt P04626); experiment: Inhibition of HER2 (unknown origin) at 1 uM
[8] = target: Tyrosine-protein kinase JAK2 (Homo sapiens, UniProt O60674); experiment: Inhibition of human JAK2 assessed as reduction in phosphorylation of Biotin-Lyn-Substrate-2 after 1 hr in presence of ATP by ELISA
[9] = Oral bioavailability in rat at 1 mg/kg; assay type: ADME, organism-based; settings: in vivo
[10] = target: Aurora kinase C (Homo sapiens) (UniProt Q9UQB9); experiment: Inhibition of AurC (unknown origin) at 1 uM
[11] = Effective permeability of the compound at pH 6.5 by PAMPA; assay type: ADME; settings: read-out: Peff
Summary of the method: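 Parallel artificial membrane permeability assay, donor buffer pH 6.5; effective permeability reported in cm/sec (n=3).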

[12] = target: Epidermal growth factor receptor (Homo sapiens) (UniProt P00533); experiment: Inhibition of EGFR (unknown origin) at 1 uM
[13] = Cmax in rat at 1 mg/kg, po; assay type: ADME, organism-based; parameters: dose 1 mg/kg, route oral; settings: in vivo
[14] = target: Tyrosine-protein kinase ABL1 (Homo sapiens) (UniProt P00519); experiment: Inhibition of ABL (unknown origin) at 1 uM
[15] = target: High affinity nerve growth factor receptor (Homo sapiens) (UniProt P04629); experiment: Inhibition of TRKA (unknown origin) at 1 uM
Sequence of High affinity nerve growth factor receptor (Homo sapiens) (P04629 33-796 limits assumed): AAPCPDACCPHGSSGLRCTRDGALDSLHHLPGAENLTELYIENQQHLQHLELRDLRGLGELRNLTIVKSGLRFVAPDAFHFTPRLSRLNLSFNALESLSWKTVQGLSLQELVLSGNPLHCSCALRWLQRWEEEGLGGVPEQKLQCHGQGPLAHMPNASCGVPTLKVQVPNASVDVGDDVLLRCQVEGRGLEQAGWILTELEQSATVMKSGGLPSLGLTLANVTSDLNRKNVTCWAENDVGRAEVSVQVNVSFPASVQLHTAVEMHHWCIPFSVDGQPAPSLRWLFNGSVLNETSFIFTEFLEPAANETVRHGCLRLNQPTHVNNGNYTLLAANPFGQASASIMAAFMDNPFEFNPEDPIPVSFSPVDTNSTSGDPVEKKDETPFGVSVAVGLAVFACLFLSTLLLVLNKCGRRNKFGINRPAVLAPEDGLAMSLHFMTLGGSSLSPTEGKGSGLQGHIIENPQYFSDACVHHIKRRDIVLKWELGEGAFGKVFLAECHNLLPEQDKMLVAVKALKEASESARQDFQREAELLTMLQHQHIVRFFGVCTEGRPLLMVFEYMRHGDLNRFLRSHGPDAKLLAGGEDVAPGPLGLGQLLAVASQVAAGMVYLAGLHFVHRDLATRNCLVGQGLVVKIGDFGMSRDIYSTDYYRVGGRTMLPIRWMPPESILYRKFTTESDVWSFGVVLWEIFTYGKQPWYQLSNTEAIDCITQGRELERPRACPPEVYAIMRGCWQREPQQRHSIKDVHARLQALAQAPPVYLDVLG

[16] = target: Ephrin type-A receptor 2 (Homo sapiens) (UniProt P29317); experiment: Inhibition of EPHA2 (unknown origin) at 1 uM
[17] = Intrinsic clearance in rat liver microsomes in presence of NADPH; assay type: ADME, Microsome; settings: read-out: CLH
Summary of the method: (§1)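 Incubation with rat or human liver microsomes plus NADPH-generating system; intrinsic clearance expressed as mL/min/kg (n=2).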

[18] = target: High affinity nerve growth factor receptor (Homo sapiens) (UniProt P04629); experiment: Inhibition of TRKA (unknown origin) at 0.1 uM
[19] = target: Mitogen-activated protein kinase kinase kinase 9 (Homo sapiens) (UniProt P80192); experiment: Inhibition of MLK1 (unknown origin) at 0.1 uM
Sequence of Mitogen-activated protein kinase kinase kinase 9 (Homo sapiens) (P80192 whole entry, looked up): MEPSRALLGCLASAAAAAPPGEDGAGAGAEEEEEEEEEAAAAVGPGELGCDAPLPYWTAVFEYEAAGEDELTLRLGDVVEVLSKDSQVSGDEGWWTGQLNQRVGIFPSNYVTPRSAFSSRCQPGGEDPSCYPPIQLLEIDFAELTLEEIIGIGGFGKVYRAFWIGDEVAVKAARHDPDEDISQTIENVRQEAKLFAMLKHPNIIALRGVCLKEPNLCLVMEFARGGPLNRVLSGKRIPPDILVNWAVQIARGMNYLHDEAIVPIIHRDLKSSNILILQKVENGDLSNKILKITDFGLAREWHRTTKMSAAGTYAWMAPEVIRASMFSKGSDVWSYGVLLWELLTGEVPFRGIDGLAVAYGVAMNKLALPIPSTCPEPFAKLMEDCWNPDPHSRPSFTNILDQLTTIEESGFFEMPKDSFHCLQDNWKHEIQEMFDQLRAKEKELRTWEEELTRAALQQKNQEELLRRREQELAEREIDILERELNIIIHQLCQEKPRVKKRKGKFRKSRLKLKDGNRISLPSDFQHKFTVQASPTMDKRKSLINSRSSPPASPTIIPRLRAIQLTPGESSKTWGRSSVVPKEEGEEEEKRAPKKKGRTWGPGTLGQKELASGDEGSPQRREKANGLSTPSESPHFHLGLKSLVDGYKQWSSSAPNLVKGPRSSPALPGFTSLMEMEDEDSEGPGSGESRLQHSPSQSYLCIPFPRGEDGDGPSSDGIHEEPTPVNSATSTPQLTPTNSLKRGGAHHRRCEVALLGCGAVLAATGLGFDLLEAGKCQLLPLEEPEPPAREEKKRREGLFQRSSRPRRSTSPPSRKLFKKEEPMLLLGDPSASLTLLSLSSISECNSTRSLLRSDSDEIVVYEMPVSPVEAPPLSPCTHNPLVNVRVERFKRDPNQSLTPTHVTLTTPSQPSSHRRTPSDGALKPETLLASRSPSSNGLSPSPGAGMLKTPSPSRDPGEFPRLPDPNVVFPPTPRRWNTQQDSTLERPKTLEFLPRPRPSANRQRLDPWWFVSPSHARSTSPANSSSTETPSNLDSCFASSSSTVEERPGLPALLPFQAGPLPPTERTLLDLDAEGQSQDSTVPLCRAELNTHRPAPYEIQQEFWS

[20] = target: Focal adhesion kinase 1 (Homo sapiens) (UniProt Q05397); experiment: Inhibition of FAK (unknown origin) at 1 uM
[21] = target: RAC-alpha serine/threonine-protein kinase (Homo sapiens) (UniProt P31749); experiment: Inhibition of AKT1 (unknown origin) at 1 uM
[22] = target: Mitogen-activated protein kinase kinase kinase 9 (Homo sapiens) (UniProt P80192); experiment: Inhibition of MLK1 (unknown origin) at 0.01 uM
[23] = target: T1, CDK2/Cyclin A2 (Homo sapiens) (UniProt P24941+P20248); experiment: Inhibition of CDK2/CycA (unknown origin) at 0.1 uM; assay type: protein-complex assay
[24] = target: Tyrosine-protein kinase ZAP-70 (Homo sapiens) (UniProt P43403); experiment: Inhibition of ZAP70 (unknown origin) at 1 uM
Sequence of Tyrosine-protein kinase ZAP-70 (Homo sapiens) (P43403 whole entry): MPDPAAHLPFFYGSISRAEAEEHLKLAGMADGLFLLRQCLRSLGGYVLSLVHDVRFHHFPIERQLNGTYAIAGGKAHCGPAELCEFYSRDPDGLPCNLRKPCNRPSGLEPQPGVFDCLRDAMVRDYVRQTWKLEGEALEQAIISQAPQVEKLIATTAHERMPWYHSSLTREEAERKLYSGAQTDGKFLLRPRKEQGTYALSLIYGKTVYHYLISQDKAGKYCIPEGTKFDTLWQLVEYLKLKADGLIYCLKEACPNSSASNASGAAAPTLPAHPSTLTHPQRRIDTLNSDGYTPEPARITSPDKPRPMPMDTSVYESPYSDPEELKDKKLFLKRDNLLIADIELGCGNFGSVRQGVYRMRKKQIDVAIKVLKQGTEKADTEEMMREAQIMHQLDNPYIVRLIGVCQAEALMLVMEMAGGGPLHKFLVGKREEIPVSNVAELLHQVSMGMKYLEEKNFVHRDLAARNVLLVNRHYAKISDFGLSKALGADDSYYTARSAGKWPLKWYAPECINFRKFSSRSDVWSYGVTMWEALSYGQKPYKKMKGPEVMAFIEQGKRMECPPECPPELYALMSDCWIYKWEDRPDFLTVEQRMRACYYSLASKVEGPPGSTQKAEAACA

[25] = target: Serine/threonine-protein kinase Chk1 (Homo sapiens) (UniProt O14757); experiment: Inhibition of CHK1 (unknown origin) at 1 uM
[26] = AUC (0 to 24 hrs) in rat at 1 mg/kg, iv; assay type: ADME, organism-based; parameters: dose 1 mg/kg, time < 24 hr, route intravenous; settings: in vivo
[27] = target: Tyrosine-protein kinase BTK (Homo sapiens) (UniProt Q06187); experiment: Inhibition of BTK (unknown origin) at 1 uM
[28] = target: High affinity nerve growth factor receptor (Homo sapiens) (UniProt P04629); experiment: Inhibition of TRKA (unknown origin) at 0.01 uM
[29] = Tmax in rat at 1 mg/kg, po; assay type: ADME, organism-based; settings: in vivo
[30] = Volume of distribution at steady state in rat at 1 mg/kg, iv; assay type: ADME, organism-based; settings: in vivo, read-out: Vdss
[31] = target: T1, CDK2/Cyclin A2 (Homo sapiens); experiment: Inhibition of CDK2/CycA (unknown origin) at 1 uM; assay type: protein-complex assay
[32] = target: Bone morphogenetic protein receptor type-1A (Homo sapiens) (UniProt P36894); experiment: Inhibition of BMPR1A (unknown origin) at 1 uM
[33] = Total clearance in rat at 1 mg/kg, iv; assay type: ADME, organism-based; settings: in vivo
[34] = target: T1, CDK2/Cyclin A2 (Homo sapiens); experiment: Inhibition of CDK2/CycA (unknown origin) at 0.01 uM; assay type: protein-complex assay
[35] = target: Calcium/calmodulin-dependent protein kinase type II subunit alpha (Homo sapiens) (UniProt Q9UQM7); experiment: Inhibition of CaMK2alpha (unknown origin) at 1 uM
[36] = target: Angiopoietin-1 receptor (Homo sapiens) (UniProt Q02763); experiment: Inhibition of TIE2 (unknown origin) at 1 uM
[37] = Intrinsic clearance in human liver microsomes in presence of NADPH; assay type: ADME, Microsome; settings: read-out: CLH; summary of the method: as §1
[38] = target: Mitogen-activated protein kinase kinase kinase 9 (Homo sapiens) (UniProt P80192); experiment: Inhibition of MLK1 (unknown origin) at 1 uM
[39] = target: T2, Tyrosine-protein kinase JAK3 (Homo sapiens, UniProt P52333); experiment: Inhibition of human JAK3 assessed as reduction in phosphorylation of Biotin-Lyn-Substrate-2 after 1 hr in presence of ATP by ELISA
T2 sequence (P52333 whole entry): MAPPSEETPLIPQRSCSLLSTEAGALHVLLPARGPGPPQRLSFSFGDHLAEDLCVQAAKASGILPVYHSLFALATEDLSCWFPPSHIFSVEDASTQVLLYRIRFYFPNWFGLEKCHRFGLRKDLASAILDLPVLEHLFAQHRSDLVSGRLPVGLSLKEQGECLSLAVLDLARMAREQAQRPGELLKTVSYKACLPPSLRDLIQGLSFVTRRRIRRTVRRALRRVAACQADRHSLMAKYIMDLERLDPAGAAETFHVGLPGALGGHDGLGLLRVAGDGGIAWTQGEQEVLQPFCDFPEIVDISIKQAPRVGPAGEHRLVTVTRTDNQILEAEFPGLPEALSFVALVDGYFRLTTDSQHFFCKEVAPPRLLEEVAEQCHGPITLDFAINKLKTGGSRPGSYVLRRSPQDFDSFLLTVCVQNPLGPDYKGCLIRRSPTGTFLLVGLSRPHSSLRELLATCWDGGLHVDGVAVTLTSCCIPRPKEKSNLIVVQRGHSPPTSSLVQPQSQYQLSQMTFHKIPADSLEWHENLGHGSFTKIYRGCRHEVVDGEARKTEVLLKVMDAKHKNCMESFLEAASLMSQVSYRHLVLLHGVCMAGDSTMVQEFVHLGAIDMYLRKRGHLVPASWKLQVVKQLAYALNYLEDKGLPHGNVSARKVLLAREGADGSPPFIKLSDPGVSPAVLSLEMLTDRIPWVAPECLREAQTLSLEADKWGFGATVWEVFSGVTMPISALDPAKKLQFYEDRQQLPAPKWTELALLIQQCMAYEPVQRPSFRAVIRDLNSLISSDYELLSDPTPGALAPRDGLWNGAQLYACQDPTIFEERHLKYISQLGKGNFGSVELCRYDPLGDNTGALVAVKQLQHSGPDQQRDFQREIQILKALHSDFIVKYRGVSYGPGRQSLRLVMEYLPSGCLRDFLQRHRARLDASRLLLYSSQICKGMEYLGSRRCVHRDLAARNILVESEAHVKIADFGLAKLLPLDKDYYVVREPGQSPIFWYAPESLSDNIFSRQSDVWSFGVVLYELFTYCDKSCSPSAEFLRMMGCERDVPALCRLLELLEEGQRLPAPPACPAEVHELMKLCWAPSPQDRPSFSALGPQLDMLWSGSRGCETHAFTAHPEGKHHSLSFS

Rattus norvegicus [40] = experiment: Immunomodulatory activity in ACI-to-Lewis rat heterotopic cardiac transplant model assessed as mean survival time at 0.02 mg/kg, im dosed from day of transplantation once daily for 14 consecutive days measured for 28 days; assay type: functional
[41] = target: Tyrosine-protein kinase JAK3 (Homo sapiens) (UniProt P52333); experiment: Inhibition of human JAK3 assessed as phosphorylation of Biotin-Lyn-Substrate-2 at 1 uM after 1 hr in presence of ATP by ELISA

Sequence of Tyrosine-protein kinase JAK1 (P23458 whole entry): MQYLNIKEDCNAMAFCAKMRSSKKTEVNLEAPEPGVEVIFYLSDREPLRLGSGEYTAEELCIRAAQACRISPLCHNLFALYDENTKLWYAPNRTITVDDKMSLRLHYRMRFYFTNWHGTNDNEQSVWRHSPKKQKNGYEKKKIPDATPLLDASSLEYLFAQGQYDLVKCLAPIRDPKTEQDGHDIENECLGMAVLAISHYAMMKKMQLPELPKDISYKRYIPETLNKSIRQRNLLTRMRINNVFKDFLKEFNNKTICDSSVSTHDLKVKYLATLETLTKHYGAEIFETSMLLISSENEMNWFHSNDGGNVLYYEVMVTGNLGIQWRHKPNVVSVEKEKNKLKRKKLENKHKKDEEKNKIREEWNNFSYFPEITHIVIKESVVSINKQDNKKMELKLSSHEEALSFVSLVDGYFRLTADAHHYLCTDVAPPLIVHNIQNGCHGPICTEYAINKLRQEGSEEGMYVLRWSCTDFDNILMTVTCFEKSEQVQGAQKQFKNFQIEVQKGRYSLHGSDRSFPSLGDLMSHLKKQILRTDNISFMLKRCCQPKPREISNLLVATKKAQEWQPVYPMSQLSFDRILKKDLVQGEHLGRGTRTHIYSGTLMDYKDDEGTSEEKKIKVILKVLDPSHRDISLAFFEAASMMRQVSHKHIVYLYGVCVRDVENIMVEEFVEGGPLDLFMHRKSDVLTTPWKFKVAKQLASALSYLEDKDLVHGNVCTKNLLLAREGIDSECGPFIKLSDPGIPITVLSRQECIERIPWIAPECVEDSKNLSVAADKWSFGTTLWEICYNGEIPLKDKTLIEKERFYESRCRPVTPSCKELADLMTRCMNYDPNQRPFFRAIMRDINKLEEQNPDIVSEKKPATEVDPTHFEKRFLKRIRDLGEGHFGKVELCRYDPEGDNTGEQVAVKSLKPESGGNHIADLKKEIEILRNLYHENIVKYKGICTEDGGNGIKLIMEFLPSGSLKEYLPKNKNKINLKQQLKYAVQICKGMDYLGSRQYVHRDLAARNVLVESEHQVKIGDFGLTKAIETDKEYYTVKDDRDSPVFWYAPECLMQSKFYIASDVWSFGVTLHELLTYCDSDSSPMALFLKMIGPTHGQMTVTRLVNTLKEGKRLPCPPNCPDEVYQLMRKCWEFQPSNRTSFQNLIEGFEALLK

SMILES: Cc1nccc(Nc2cc(N[C@@H]3CCN(c4ccc(C#N)cn4)C[C@@H]3F)c(C(N)=O)cn2)n1
IC50 [1]: 0.24 nM
IC50 [2]: > 100 µM

SMILES: Cc1nccc(Nc2cc(NC3CCN(c4ccc(C#N)cc4)CC3)c(C(N)=O)cn2)n1
half-life [3]: 204 min
AUC(0-t) at 24 h [4]: 278 ng·h/mL
MST (Rattus norvegicus [5]): 22.5 days
inhibition [6]: 25%
inhibition [7]: 14%
IC50 [8]: 3.5 nM
bioavailability [9]: 23.6%
inhibition [10]: 28%
Papp [11]: > 30 ×10⁻⁶ cm/s
inhibition [12]: 19%
Cmax [13]: 52.9 ng/mL
inhibition [14]: 54%
inhibition [15]: 94%
inhibition [16]: 11%
CLint scaled [17]: 146 mL/min/kg
inhibition [18]: 49%
inhibition [19]: 84%
inhibition [20]: 18%
inhibition [21]: 10%
IC50 [1]: 4.2 nM
inhibition [22]: 26%
inhibition [23]: 76%
inhibition [24]: -2%
IC50 [2]: > 100 µM
inhibition [25]: 33%
AUC(0-t) at 24 h [26]: 1180 ng·h/mL
inhibition [27]: 49%
inhibition [28]: 8%
Tmax [29]: 24 min
Vd [30]: 3.5 L/kg
inhibition [31]: 96%
inhibition [32]: 3%
clearance [33]: 14.3 mL/min/kg
inhibition [34]: 27%
inhibition [35]: -1%
inhibition [36]: 8%
CLint scaled [37]: 109 mL/min/kg
inhibition [38]: 96%

SMILES: Cc1nccc(Nc2cc(NC3CCN(c4ccc(C#N)cn4)CC3)c(C(N)=O)cn2)n1
IC50 [8]: 3.2 nM
IC50 [1]: 5.4 nM
IC50 [2]: 8.1 µM

SMILES: C[C@@H]1CCCC[C@@H]1Nc1cc(Nc2ccccc2)ncc1C(N)=O
IC50 [39]: 37 nM

SMILES: C=CC[C@@H]1/C=C(\C)C[C@H](C)C[C@H](OC)[C@H]2O[C@@](O)(C(=O)C(=O)N3CCCC[C@H]3C(=O)O[C@H](/C(C)=C/[C@@H]3CC[C@@H](O)[C@H](OC)C3)[C@H](C)[C@@H](O)CC1=O)[C@H](C)C[C@@H]2OC [TACROLIMUS ANHYDROUS]
MST (Rattus norvegicus [40]): 6.5 days

SMILES: Cc1nc2ccc(Nc3cc(NC4CCN(c5ccc(C#N)cn5)CC4)c(C(N)=O)cn3)cc2o1
IC50 [39]: 25 nM
IC50 [8]: 130 nM

SMILES: CN(c1ccccc1)c1cc(NCc2ccccc2)c(C(N)=O)cn1
IC50 [39]: > 1000 nM
inhibition [41]: 40%

SMILES: NC(=O)c1cnc(N)cc1NCc1ccccc1
IC50 [39]: > 1000 nM
inhibition [41]: 41%

More lines, in order of falling IC50 [39], values ahead:

IC50 [39]: 22 nM
IC50 [8]: 400 nM
SMILES: Cc1nc2cc(Nc3cc(NC4CCN(c5ccc(C#N)cn5)CC4)c(C(N)=O)cn3)ccc2o1

IC50 [39]: 18 nM
IC50 [8]: 190 nM
SMILES: N#Cc1ccc(N2CCC(Nc3cc(Nc4ccccc4)ncc3C(N)=O)CC2)nc1

IC50 [39]: 1.1 nM
IC50 [8]: 5.3 nM
IC50 [1]: 6.7 nM
SMILES: Cc1cnc(Nc2cc(NC3CCN(c4ccc(C#N)cn4)CC3)c(C(N)=O)cn2)cn1
IC50 [2]: 4.8 µM

IC50 [39]: 1 nM
IC50 [8]: 4 nM
IC50 [1]: 1.9 nM
SMILES: Cc1cncc(Nc2cc(NC3CCN(c4ccc(C#N)cn4)CC3)c(C(N)=O)cn2)n1
IC50 [2]: 5.4 µM

IC50 [39]: 0.72 nM
IC50 [8]: 4.1 nM
IC50 [1]: 2.5 nM
SMILES: N#Cc1ccc(N2CCC(Nc3cc(Nc4cnccn4)ncc3C(N)=O)CC2)nc1
IC50 [2]: 7.7 µM

IC50 [39]: 0.61 nM
IC50 [8]: 5.5 nM
IC50 [1]: 3.5 nM
SMILES: N#Cc1ccc(N2CCC(Nc3cc(Nc4ccncn4)ncc3C(N)=O)CC2)nc1
IC50 [2]: 17 µM

IC50 [39]: 0.46 nM
IC50 [1]: 2.9 nM
SMILES: N#Cc1ccc(N2CCC(Nc3cc(Nc4ccccn4)ncc3C(N)=O)CC2)nc1
IC50 [2]: 0.36 µM
